Data set [1] concerns Mus musculus. Description: Antiinflammatory activity against carrageenan-induced paw edema in Swiss albino mouse assessed as swelling thickness at 100 mg/kg, po after 90 mins. It counts as functional. Put shortly:
(§1)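 Oral dosing in 0.5% CMC; vehicle to controls. Then carrageenan (0.5 mg/25 ll, freshly suspended in 154 mM saline) injected into the right hind paw subplantar tissue; saline into the left paw. Right-left footpad thickness difference measured by dial gauge calliper every 90 min over 6 h. Inhibition % is relative to vehicle control. n = 6; mean ± SEM.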

The test system of data set [2] is Mus musculus. Description: Inhibition of p-benzoquinone-induced writhing in Swiss albino mouse at 100 mg/kg, po relative to control. It counts as functional. Put shortly:
(§2)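 Mice, n = 6 per group, dosed orally with a suspension in 0.5% sodium CMC. 60 min later, 0.1 ml/10 g of 2.5% […] p-benzoquinone in distilled water given ip. Abdominal writhes counted per animal for 15 min, starting 5 min after injection. Expressed as % change in mean writhing count versus vehicle controls.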

Data set [3] has as its system Mus musculus. Description: Analgesic activity against p-benzoquinone-induced abdominal constriction in Swiss albino mouse assessed as number of writhings at 100 mg/kg, po. It counts as functional, Abdomen. The gist of the method:
(§3)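 Test samples given orally in 0.5% CMC; vehicle to controls. 60 min later, 2.5% (v/v) p-benzoquinone in distilled water, 0.1 ml/10 g, given i.p. Mice housed singly; writhes counted for 15 min starting 5 min after injection. Activity is % change from vehicle controls. n = 6; mean ± SEM.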

The test system of data set [4] is Mus musculus. Briefly: Acute toxicity in Swiss albino mouse assessed as lethal effect at 200 mg/kg/day, po after 72 hrs. It counts as organism-based. Further details: route oral. To be noted: in vivo. The gist of the method: (§4)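 Oral single dose suspended in 0.5% carboxymethylcellulose, given after a 24 h fast; food and water returned 1 h after dosing. Vehicle-only controls. Mice observed at 1 h, then once daily for 72 h, for toxic signs and mortality.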

Data set [5] relates to Mus musculus. Briefly: Acute toxicity in Swiss albino mouse assessed as lethal effect at 25 mg/kg/day, po after 72 hrs. It counts as organism-based. The arrangement: route oral. Conditions: in vivo. The gist of the method: as §4
The test system of data set [6] is Mus musculus. Description: Antiinflammatory activity against carrageenan-induced paw edema in Swiss albino mouse assessed as swelling thickness at 100 mg/kg, po after 270 mins. It counts as functional. Put shortly: as §1
Data set [7] deals with Mus musculus. Description: Antiinflammatory activity against carrageenan-induced paw edema in Swiss albino mouse assessed as swelling thickness at 100 mg/kg, po after 180 mins. It counts as functional. The gist of the method: as §1
Data set [8] deals with Mus musculus. Briefly: Antiinflammatory activity against carrageenan-induced paw edema in Swiss albino mouse assessed as swelling thickness at 100 mg/kg, po after 360 mins. It counts as functional. Put shortly: as §1
Data set [9] deals with Mus musculus. Description: Acute toxicity in Swiss albino mouse assessed as lethal effect at 100 mg/kg/day, po after 72 hrs. It counts as organism-based. Further details: route oral. To be noted: in vivo. The gist of the method: as §4
Data set [10] concerns Mus musculus. Description: Acute toxicity in Swiss albino mouse assessed as lethal effect at 50 mg/kg/day, po after 72 hrs. Conditions: in vivo. It counts as organism-based. Further details: route oral. Put shortly:
as §4

Data set [11] deals with Mus musculus. Briefly: Inhibition of p-benzoquinone-induced writhing in Swiss albino mouse at 200 mg/kg, po relative to control. It counts as functional. The gist of the method:
as §2

Data set [12] relates to Mus musculus. Description: Analgesic activity against p-benzoquinone-induced abdominal constriction in Swiss albino mouse assessed as number of writhings at 200 mg/kg, po. It counts as functional, Abdomen. Put shortly: as §3
Data set [13] relates to Mus musculus. Briefly: Inhibition of carrageenan-induced paw edema in Swiss albino mouse at 100 mg/kg, po after 270 mins relative to control. It counts as functional. Conditions: 4.5 h. The gist of the method:
as §1

Data set [14] concerns Mus musculus. Briefly: Inhibition of carrageenan-induced paw edema in Swiss albino mouse at 100 mg/kg, po after 180 mins relative to control. It counts as functional. To be noted: 3 h. Put shortly:
as §1

The test system of data set [15] is Mus musculus. Description: Gastric-ulcerogenic effect in Swiss albino mouse assessed as lesions at 100 mg/kg, po. Further details: dose 100 mg/kg. It counts as functional, organism-based. The gist of the method:
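Mice killed under deep ether anesthesia 3 h after the writhing test; the oral dose in 0.5% CMC was the one used in that test. Stomachs removed, opened along the great curvature and examined under a dissecting microscope for lesions or bleeding. Reported as ratio of ulceration; n = 6.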

The subject of data set [16] is Mus musculus. Briefly: Inhibition of carrageenan-induced paw edema in Swiss albino mouse at 100 mg/kg, po after 360 mins relative to control. It counts as functional. Conditions: 6 h. Put shortly: as §1
Data set [17] has as its system Mus musculus. Description: Inhibition of carrageenan-induced paw edema in Swiss albino mouse at 100 mg/kg, po after 90 mins relative to control. To be noted: 1.5 h. It counts as functional. Put shortly: as §1

Calls of active or inactive are those of the source. No cut-off for these calls is given here.

Take `CCS(=O)(=O)c1nc(-c2cccc(Br)c2)n[nH]1`: the Activity in the data set on Mus musculus [1] is listed as 68.8 10^-2mm; with Mus musculus [3], 45.2; with Mus musculus [4], “Non-toxic”; in the data set on Mus musculus [5] it was “Non-toxic”; in the data set with Mus musculus [6], 85.6 10^-2mm; in the data set on Mus musculus [7] it was 74.9 10^-2mm. The Activity was 91.7 10^-2mm in the data set on Mus musculus [8], “Non-toxic” in the data set with Mus musculus [9] and “Non-toxic” with Mus musculus [10]. For the same compound, at 100 mg/kg the inhibition in vivo in the data set with Mus musculus [2] was 4.4%.
Consider `CC(=O)Oc1ccccc1C(=O)O` [ASPIRIN], for which 200 mg/kg produced 53.6% inhibition in vivo in the data set with Mus musculus [11]. Moreover, the Activity in the data set with Mus musculus [12] is listed as 23.8; in the data set on Mus musculus [3], 21.2. Further, the inhibition in vivo at 100 mg/kg with Mus musculus [2] turned out to be 55.2%.
`CSc1nc(-c2ccccc2Cl)n[nH]1`: the Activity in the data set with Mus musculus [1] is listed as 42.7 10^-2mm; in the data set with Mus musculus [3] it was 41.8; in the data set with Mus musculus [4] it was “Non-toxic”; in the data set with Mus musculus [5], “Non-toxic”; with Mus musculus [6] it was 52.8 10^-2mm; in the data set with Mus musculus [7] it was 48.8 10^-2mm. In addition, the Activity in the data set with Mus musculus [8] is listed as 57 10^-2mm; with Mus musculus [9], “Non-toxic”; with Mus musculus [10], “Non-toxic”. Moreover, the inhibition in vivo at 100 mg/kg is 10.2% in the data set on Mus musculus [13]; 5.2% in the data set with Mus musculus [14]; 11.6% with Mus musculus [2]; 17.2% in the data set with Mus musculus [16]; 4.7% in the data set on Mus musculus [17]. For the same compound, the outcome with Mus musculus [15] was Active.
For the compound `CCSc1nc(-c2ccc(Br)cc2)n[nH]1`, the Activity is 59.6 10^-2mm in the data set with Mus musculus [1]; 49.2 with Mus musculus [3]; “Non-toxic” in the data set on Mus musculus [4]; “Non-toxic” in the data set on Mus musculus [5]; 78.2 10^-2mm in the data set with Mus musculus [6]; 69.2 10^-2mm in the data set on Mus musculus [7]. For the same compound, the Activity was 88.3 10^-2mm in the data set on Mus musculus [8], “Non-toxic” with Mus musculus [9] and “Non-toxic” in the data set on Mus musculus [10].
On to `CS(=O)(=O)c1nc(-c2ccc(Br)cc2)n[nH]1`, for which the Activity in the data set on Mus musculus [1] is reported as 51.2 10^-2mm; in the data set on Mus musculus [3] it was 49.4; in the data set with Mus musculus [4] it was “Non-toxic”; in the data set with Mus musculus [5], “Non-toxic”; in the data set on Mus musculus [6], 59.5 10^-2mm; with Mus musculus [7], 55.2 10^-2mm. Further, the Activity was 64 10^-2mm in the data set on Mus musculus [8], “Non-toxic” in the data set on Mus musculus [9] and “Non-toxic” in the data set on Mus musculus [10].
Take `CCSc1nc(-c2ccccc2)n[nH]1`: the Activity is 46 10^-2mm with Mus musculus [1]; 46.1 in the data set with Mus musculus [3]; “Non-toxic” in the data set with Mus musculus [4]; “Non-toxic” in the data set on Mus musculus [5]; 51.2 10^-2mm in the data set with Mus musculus [6]; 48.3 10^-2mm in the data set on Mus musculus [7]. For the same compound, the values for the Activity in the data set with Mus musculus [8], in the data set with Mus musculus [9] and in the data set with Mus musculus [10] were 54.7 10^-2mm, “Non-toxic” and “Non-toxic”, respectively. Besides, in the data set with Mus musculus [2], the inhibition in vivo at 100 mg/kg was determined as 2.5%. The result in the data set with Mus musculus [15] was Active.
Consider `CS(=O)(=O)c1nc(-c2ccccc2)n[nH]1`, for which the Activity is 44.2 10^-2mm in the data set on Mus musculus [1]; 37.4 in the data set on Mus musculus [3]; “Non-toxic” in the data set on Mus musculus [4]; “Non-toxic” with Mus musculus [5]; 47.5 10^-2mm with Mus musculus [6]; 45.2 10^-2mm with Mus musculus [7]. The figures for the Activity in the data set on Mus musculus [8], in the data set with Mus musculus [9] and with Mus musculus [10] were 56.7 10^-2mm, “Non-toxic” and “Non-toxic”, respectively. Moreover, the inhibition in vivo at 100 mg/kg with Mus musculus [13] was determined as 19.2%; with Mus musculus [14], 12.2%; in the data set with Mus musculus [2], 20.9%; in the data set on Mus musculus [17], 1.3%. Further, the outcome in the data set with Mus musculus [15] was Active.
On to `CSc1nc(-c2cccc(Br)c2)n[nH]1`, for which the Activity in the data set on Mus musculus [1] is 47.5 10^-2mm; in the data set with Mus musculus [3], 46.8; in the data set on Mus musculus [4], “Non-toxic”; in the data set with Mus musculus [5], “Non-toxic”; in the data set with Mus musculus [6], 67.7 10^-2mm; with Mus musculus [7], 57.3 10^-2mm. For the same compound, the Activity was 79.5 10^-2mm with Mus musculus [8], “Non-toxic” in the data set on Mus musculus [9] and “Non-toxic” in the data set with Mus musculus [10]. At 100 mg/kg the inhibition in vivo with Mus musculus [2] was 1.1%. In addition, in the data set on Mus musculus [15], the result was Active.
As for `CCSc1nc(-c2cccc(Br)c2)n[nH]1`, the Activity was 48.5 10^-2mm with Mus musculus [1]; 51.5 in the data set with Mus musculus [3]; “Non-toxic” in the data set on Mus musculus [4]; “Non-toxic” in the data set on Mus musculus [5]; 55.3 10^-2mm in the data set with Mus musculus [6]; 52.3 10^-2mm with Mus musculus [7]. Besides, the Activity is 58.3 10^-2mm with Mus musculus [8], “Non-toxic” in the data set on Mus musculus [9] and “Non-toxic” with Mus musculus [10]. Further, the outcome with Mus musculus [15] was Active.
For `CS(=O)(=O)c1nc(-c2cccc(Br)c2)n[nH]1`, the Activity was 48.2 10^-2mm in the data set with Mus musculus [1]; 48.2 with Mus musculus [3]; “Non-toxic” in the data set on Mus musculus [4]; “Non-toxic” in the data set on Mus musculus [5]; 65.8 10^-2mm with Mus musculus [6]; 55.9 10^-2mm with Mus musculus [7]. Besides, the Activity is recorded as 80.5 10^-2mm in the data set on Mus musculus [8], “Non-toxic” in the data set on Mus musculus [9] and “Non-toxic” in the data set on Mus musculus [10]. For the same compound, the outcome in the data set with Mus musculus [15] was Active.
With `CSc1n[nH]c(-c2ccc(Cl)cc2)n1`, the Activity entry in the data set on Mus musculus [4], in the data set on Mus musculus [5], with Mus musculus [9] and with Mus musculus [10] was “Non-toxic” throughout.
As to `CSc1nc(-c2ccccc2)n[nH]1`, the Activity in the data set with Mus musculus [1] is given as 38.1 10^-2mm; in the data set with Mus musculus [3] it was 40.2; with Mus musculus [4], “Non-toxic”; in the data set on Mus musculus [5] it was “Non-toxic”; with Mus musculus [6], 47.6 10^-2mm; in the data set on Mus musculus [7] it was 44.5 10^-2mm. Further, the Activity is recorded as 54.4 10^-2mm in the data set on Mus musculus [8], “Non-toxic” in the data set with Mus musculus [9] and “Non-toxic” in the data set on Mus musculus [10]. For the same compound, the inhibition in vivo at 100 mg/kg is 19% in the data set on Mus musculus [13]; 13.6% in the data set on Mus musculus [14]; 15% in the data set on Mus musculus [2]; 20.9% with Mus musculus [16]; 14.9% in the data set on Mus musculus [17].
For the compound `CSc1nc(-c2ccc(Br)cc2)n[nH]1`, the Activity in the data set with Mus musculus [1] is recorded as 46.9 10^-2mm; with Mus musculus [3], 58.9; in the data set on Mus musculus [4], “Non-toxic”; in the data set with Mus musculus [5] it was “Non-toxic”; in the data set with Mus musculus [6], 63.3 10^-2mm; with Mus musculus [7] it was 54.1 10^-2mm. Also, the Activity in the data set with Mus musculus [8] was 70.9 10^-2mm; with Mus musculus [9], “Non-toxic”; in the data set on Mus musculus [10] it was “Non-toxic”.

For the origin of these results see ChEMBL document CHEMBL1142894, “Preparation of 5-aryl-3-alkylthio-l,2,4-triazoles and corresponding sulfones with antiinflammatory-analgesic activity” (Bioorg Med Chem, 2007).
